# Columns and labels:
# Format in all cases: functional
# Staphylococcus aureus [1] = experiment: Antimicrobial activity against Staphylococcus aureus […] after 16 to 18 hrs by serial dilution method
# How it was run: (§1)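 Tube broth dilution: serial drug dilutions in Mueller Hinton broth, pH adjusted to 5.0 with phosphate buffer. A standardized bacterial suspension was inoculated and incubated 16-18 h at 37 °C. MIC was read as the lowest drug concentration with no visible growth. Ciprofloxacin served as the reference.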
# Escherichia coli [2] = experiment: Antimicrobial activity against Escherichia coli […] after 16 to 18 hrs by serial dilution method; how it was run: as §1
# Pseudomonas aeruginosa [3] = experiment: Antimicrobial activity against Pseudomonas aeruginosa ATTC 27853 after 16 to 18 hrs by serial dilution method; how it was run: as §1
# Klebsiella pneumoniae [4] = experiment: Antimicrobial activity against Klebsiella pneumoniae after 16 to 18 hrs by serial dilution method; how it was run: as §1
# Staphylococcus aureus [5] = experiment: Antimicrobial activity against Staphylococcus aureus […] at MIC after 3 to 4 days by disc diffusion method
# Escherichia coli [6] = experiment: Antimicrobial activity against Escherichia coli […] at MIC after 3 to 4 days by disc diffusion method
# Pseudomonas aeruginosa [7] = experiment: Antimicrobial activity against Pseudomonas aeruginosa ATTC 27853 at MIC after 3 to 4 days by disc diffusion method
# Klebsiella pneumoniae [8] = experiment: Antimicrobial activity against Klebsiella pneumoniae at MIC after 3 to 4 days by disc diffusion method
# [9] = system: Mycobacterium tuberculosis; experiment: Antitubercular activity against Mycobacterium tuberculosis H37Rv after 24 hrs by broth microdilution method
# How it was run: (§2)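 M. tuberculosis H37Rv grown in Middlebrook 7H9 with 10% OADC, diluted to McFarland 1, 50 µl added to 150 µl fresh medium. Compounds from 2 mg/mL DMF stocks tested at 1, 10 and 100 µg/mL; DMF-only controls. 7 days at 37 °C, then 0.01% resazurin added with 24 h further incubation. MIC = lowest concentration preventing blue-to-pink change.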
# [10] = system: Mycobacterium tuberculosis; experiment: Antitubercular activity against Mycobacterium tuberculosis H37Rv at MIC after 24 hrs by broth microdilution method; how it was run: as §2
SMILES,MIC (Staphylococcus aureus [1]),MIC (Escherichia coli [2]),MIC (Pseudomonas aeruginosa [3]),MIC (Klebsiella pneumoniae [4]),diameter of the inhibition zone (DIZ) (Staphylococcus aureus [5]),diameter of the inhibition zone (DIZ) (Escherichia coli [6]),diameter of the inhibition zone (DIZ) (Pseudomonas aeruginosa [7]),diameter of the inhibition zone (DIZ) (Klebsiella pneumoniae [8]),MIC [9],inhibition (INH) [10]
Fc1cccc(-c2nc3ccccc3c3oc(NCCc4ccccc4)nc23)c1,50 µg/mL,50 µg/mL,50 µg/mL,50 µg/mL,<10 mm,<10 mm,<10 mm,<10 mm,> 100 µg/mL,0%
COc1ccccc1Nc1nc2c(-c3ccc(F)cc3)nc3ccccc3c2o1,6.25 µg/mL,6.25 µg/mL,6.25 µg/mL,6.25 µg/mL,22 mm,27 mm,19 mm,23 mm,1 µg/mL,99%
Fc1ccc(-c2nc3ccccc3c3oc(NCc4ccccc4)nc23)cc1,6.25 µg/mL,6.25 µg/mL,6.25 µg/mL,6.25 µg/mL,21 mm,24 mm,24 mm,19 mm,10 µg/mL,95%
CCCCCNc1nc2c(-c3ccc(F)cc3)nc3ccccc3c2o1,50 µg/mL,50 µg/mL,50 µg/mL,50 µg/mL,<10 mm,<10 mm,<10 mm,<10 mm,> 100 µg/mL,0%
Fc1ccc(-c2nc3ccccc3c3oc(Nc4cccc(Cl)c4)nc23)cc1,6.25 µg/mL,6.25 µg/mL,6.25 µg/mL,6.25 µg/mL,22 mm,26 mm,24 mm,21 mm,1 µg/mL,99%
Cc1cc(C)cc(Nc2nc3c(-c4ccc(F)cc4)nc4ccccc4c3o2)c1,12.5 µg/mL,6.25 µg/mL,12.5 µg/mL,12.5 µg/mL,11 mm,24 mm,14 mm,12 mm,10 µg/mL,95%
Fc1ccc(Nc2nc3c(-c4ccc(F)cc4)nc4ccccc4c3o2)cc1,6.25 µg/mL,6.25 µg/mL,6.25 µg/mL,6.25 µg/mL,20 mm,28 mm,22 mm,20 mm,1 µg/mL,99%

# — ChEMBL document CHEMBL1154853, “New 1,3-oxazolo[4,5-c]quinoline derivatives: synthesis and evaluation of antibacterial and antituberculosis properties” (2010)
